# SENP8 block-1: SENP8 (human) protease inhibition. inhibition, % at 20 µM. AID 602440. recombinant SENP8, Nedd8 substrate fluorescence. 360,000 tested, 0.64% active. Q96LD8; in the data active means inhibition mostly above about 40%, no sharp cut-off; inactive means mostly below about 27%
# Target sequence (Q96LD8 whole entry, looked up): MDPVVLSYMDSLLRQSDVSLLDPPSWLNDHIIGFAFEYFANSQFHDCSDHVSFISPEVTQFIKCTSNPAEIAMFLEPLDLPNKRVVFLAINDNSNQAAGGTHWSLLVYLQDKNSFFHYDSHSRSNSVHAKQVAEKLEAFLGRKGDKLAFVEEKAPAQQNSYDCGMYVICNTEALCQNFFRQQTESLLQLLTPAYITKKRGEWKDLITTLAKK
# SENP6 inh: blocks the human protease SENP6; Q9GZR1; Recombinant SENP6 catalytic domain, aminoluciferin luminescence; inhibition, % at 10 µM; 330,000 tested, 1.8% active;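 active means inhibition above about 50% at the single tested dose, limit read from the data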
# Target sequence (Q9GZR1 628-1112 limits assumed): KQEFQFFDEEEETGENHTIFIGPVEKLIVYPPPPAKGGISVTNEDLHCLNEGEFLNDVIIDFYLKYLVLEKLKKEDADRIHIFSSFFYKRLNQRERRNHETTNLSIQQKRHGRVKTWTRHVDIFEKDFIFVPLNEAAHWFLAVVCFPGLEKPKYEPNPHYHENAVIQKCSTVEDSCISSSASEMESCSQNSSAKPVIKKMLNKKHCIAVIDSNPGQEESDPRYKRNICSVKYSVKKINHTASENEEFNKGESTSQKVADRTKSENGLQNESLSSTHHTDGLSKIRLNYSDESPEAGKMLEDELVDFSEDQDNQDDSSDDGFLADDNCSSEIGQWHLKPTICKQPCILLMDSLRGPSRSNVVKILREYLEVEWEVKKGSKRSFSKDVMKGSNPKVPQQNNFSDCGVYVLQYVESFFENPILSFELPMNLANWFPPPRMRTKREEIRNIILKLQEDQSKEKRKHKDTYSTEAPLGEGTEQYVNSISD
# SENP8 block-2: SENP8 protease inhibition; Q96LD8; inhibition, % at 10 µM; 330,000 tested, 1.2% active; purified SENP8, Z-RLRGG-aminoluciferin cleavage, luminescence; in the data active means inhibition above about 50%
# Apaf1 inhib: blocks human Apaf-1 apoptosome activity | O14727 | reconstituted apoptosome caspase-3 activity, DEVD-Rh110 fluorescence | inhibition, % at 20 µM | 330,000 tested, 0.71% active; active means inhibition of at least 40% at 20 µM
#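 System: Apoptosome proteins | Medium: Hepes pH 7.5 with detergent and BSA | Also added: Cytochrome c trigger plus (Z-DEVD)2-Rh110 caspase-3 substrate | Incubation: 30 min compound preincubation, 50 min activation, room temperature | Detection: Rhodamine 110 fluorescence at Ex 480/Em 540 nm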
# SENP7 inh: SENP7 protease inhibition; Q9BQF6; recombinant SENP7, Z-RLRGG-aminoluciferin luminescence, 40 min; inhibition, % at 5 µM; 330,000 tested, 1.5% active;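 active means inhibition above about 50% at the single test dose, limit read from the data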
# UBC13 inh: human UBC13 polyubiquitination inhibition; UBC13 polyubiquitin chain formation, TR-FRET; inhibition, % at 20 µM; 330,000 tested, 0.47% active; AID 485273; in the data active means inhibition above about 45%, passing the limit was not always enough
# SENP8 conf-1: human SENP8 inhibition, confirmed; shares compounds with SENP7 inh; Recombinant SENP8, Z-RLRGG-aminoluciferin luminescence, 60 min; inhibition, % at 12.5 µM; 6,200 tested, 40% active; AID 488912;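 active means mean inhibition across replicates above about 50%, limit read from the data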
# SENP6 conf: confirmation of human SENP6 protease inhibitors | shares compounds with SENP7 inh | recombinant SENP6, Z-RLRGG-aminoluciferin luminescence | inhibition, % at 12.5 µM | 6,200 tested, 58% active
# SENP7 confirm: human SENP7 inhibition, confirmed | inhibition, % at 12.5 µM | shares compounds with SENP7 inh | 6,200 tested, 69% active | AID 488917 | recombinant SENP7, Z-RLRGG-aminoluciferin luminescence, 40 min
# Casp3 SENP sel: inhibits human caspase-3 in SENP selectivity test. shares compounds with SENP7 inh. purified caspase-3, Z-DEVD-aminoluciferin luminescence, 60 min. inhibition, % at 12.5 µM. 6,200 tested, 60% active. AID 488918;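 active means mean inhibition above about 50%, limit read from the data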
# SENP luc ctr: interferes with luciferase luminescence in SENP counter-screen; shares compounds with SENP7 inh; Pre-incubated SENP8/Z-RLRGG-aminoluciferin, luciferase luminescence interference; inhibition, % at 12.5 µM; 6,200 tested, 39% active; AID 488919;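 active means mean inhibition above about 50% when retested at one dose, limit read from the data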
# Apaf-1 inh conf2: confirmation of Apaf-1 inhibitors; shares compounds with Apaf1 inhib; reconstituted apoptosome, caspase-3 DEVD-Rh110 fluorescence; inhibition, % at 20 µM; 1,800 tested, 25% active; AID 504614;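 active means mean inhibition of at least 40% at 20 µM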
# Rh110 interf inh: counter-screen for Apaf-1 inhibitors: fluorescence interference; shares compounds with Apaf1 inhib; Rh110 fluorescence interference, quenched caspase reaction; activation (fluorescence interference), % at 20 µM; 1,800 tested, under 10 active;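 active means signal rise of 40% or more at 20 µM, treated as a fluorescence artifact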
# Fluor interf inh: counter-screen for Apaf-1 inhibitors: fluorescence interference, dose response; shares compounds with Apaf1 inhib; fluorescence interference counterscreen, Apaf-1 assay format; IC50, µM; 460 tested, under 10 active; AID 588538; call rule not given here
# SENP8 conf-2: SENP8 (human) inhibition, single concentration confirmation; shares compounds with SENP8 block-1; purified SENP8, Nedd8-AMC/pro-Nedd8 cleavage fluorescence, 30 min; inhibition, % at 25 µM; 1,400 tested, 15% active; AID 624319; in the data active means inhibition mostly above about 39%, no sharp cut-off; inactive means mostly below about 34%
# Hits are given with their value; n = inactive; x = not tested or not shown. A selection: hits, their analogues and other compounds. The true share with any hit is near 3.1%.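 How the source made its calls, unless noted: active means mean inhibition above about 50% in the one-dose retest (limit read from the data); inactive means the rest.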
SMILES,SENP8 block-1,SENP6 inh,SENP8 block-2,Apaf1 inhib,SENP7 inh,UBC13 inh,SENP8 conf-1,SENP6 conf,SENP7 confirm,Casp3 SENP sel,SENP luc ctr,Apaf-1 inh conf2,Rh110 interf inh,SENP8 conf-2,others
COC(=O)[C@@]12C[C@@H](CC(=O)N3CCOCC3)C(=O)N(Cc3ccco3)C1=CCC(C)(C)C2,n,x,x,x,x,x,x,x,x,x,x,x,x,x,
COc1cc(-c2nc(-c3cccc(C)c3)no2)cc(OC)c1OC,n,n,n,n,n,n,x,x,x,x,x,x,x,x,
O=C1c2ccccc2-c2nc3ccccc3nc21,47,51,n,n,n,n,n,53,n,64,n,x,x,89,
CC1CCCC(C)N1CCCNC(=O)C1CCCN(S(=O)(=O)N2CCCCC2)C1 (stereo not drawn),n,x,x,x,x,x,x,x,x,x,x,x,x,x,
Cc1cc(C)c(C)c(S(=O)(=O)N2CCNC(=O)C2)c1C,n,x,x,x,x,x,x,x,x,x,x,x,x,x,
O=C(NCC[C@@H]1CC[C@@H](NC(=O)c2cnccn2)[C@@H](CO)O1)c1ccc2c(c1)OCO2,n,x,x,x,x,x,x,x,x,x,x,x,x,x,
COc1ccc(C2CC=C(C(C)=O)CN2S(=O)(=O)c2ccc(Cl)cc2)cc1 (stereo not drawn),n,x,x,x,x,x,x,x,x,x,x,x,x,x,
COC1=CC(=O)OC(c2ccccc2)C1 (stereo not drawn),n,x,x,x,x,x,x,x,x,x,x,x,x,x,
COc1ccc(S(=O)(=O)Oc2ccc3cccc(N)c3c2)cc1,56,86,84,88,n,n,n,n,n,n,n,n,n,n,
CCc1nc(N2CCN(C(C)=O)CC2)c2c3c(sc2n1)CC(C(C)(C)C)CC3 (stereo not drawn),n,n,n,42,n,n,x,x,x,x,x,n,n,x,
O=C(N/N=C\c1ccc(O)c([N+](=O)[O-])c1)C1COc2ccccc2O1 (stereo not drawn),n,n,n,n,n,n,x,x,x,x,x,x,x,x,
CCOC1(OCC)OC(c2ccccc2)=C(C#N)C(C=Cc2ccccc2)C1(OCC)OCC (stereo not drawn),n,x,x,x,x,x,x,x,x,x,x,x,x,x,
COc1cc(O)c(CC=C(C)C)c(O)c1C(=O)CCc1ccc(O)cc1,54,77,70,n,n,n,n,77,83,n,n,x,x,n,
O=C(NNc1cc(N2CCOCC2)nc(N2CCOCC2)n1)c1ccc([N+](=O)[O-])cc1,70,83,n,97,52,n,n,56,n,n,n,60,n,44,Fluor interf inh=n
O=[N+]([O-])c1nn(-c2ccc3c(c2)OCCO3)n(O)c1=NCc1ccc(F)cc1Cl,52,50,n,n,65,n,n,n,n,n,n,x,x,n,
O=C(COC(=O)c1ccc([N+](=O)[O-])s1)NCCc1ccccc1,51,62,68,n,n,n,84,86,n,n,n,x,x,80,
COc1ccc(-c2cc(=O)n(-c3ccc([N+](=O)[O-])cc3)[nH]2)cc1,87,92,79,65,n,n,n,n,n,n,n,n,n,n,
O=C1Cc2ccccc2C(=O)N1OCc1ccc(Cl)cc1,92,71,n,95,52,n,n,n,n,n,n,n,n,64,
O=C1/C(=C\c2ccc3ccccc3c2)CCCc2ccccc21,n,n,n,n,n,n,x,x,x,x,x,x,x,x,
CSc1nnc(-c2ccccc2N=Cc2c(C)[nH]n(-c3ccc4ccccc4c3)c2=O)c(=O)[nH]1,41,78,53,n,n,n,n,63,n,67,68,x,x,n,
C/C(=N\N=C(/N)c1nonc1N)c1ccc2c(c1)OCO2,43,84,82,n,92,n,88,88,100,91,n,x,x,n,
COc1ccc(/C=N/NC(=O)c2nn(-c3ccc(Cl)cc3)c(=O)c3c(N)scc23)cc1,49,61,n,54,n,n,n,n,n,n,n,n,n,61,
COc1ccc(Nc2ccc(OC)cc2)cc1,96,54,n,80,n,n,n,n,n,n,n,n,n,n,
COc1ccc(CC(=O)Nc2nc(OCC(F)(F)F)cnc2-c2ccc(Cl)cc2Cl)cc1,n,x,x,x,x,x,x,x,x,x,x,x,x,x,
Cc1[nH]n(-c2ccccc2)c(=O)c1N=Nc1ccccc1C(=O)N1CCOCC1,n,n,n,n,n,n,x,x,x,x,x,x,x,x,
SMILES,SENP8 block-1,SENP6 inh,SENP8 block-2,Apaf1 inhib,SENP7 inh,UBC13 inh,SENP8 conf-1,SENP6 conf,SENP7 confirm,Casp3 SENP sel,SENP luc ctr,Apaf-1 inh conf2,Rh110 interf inh,SENP8 conf-2,others
COc1ccc2nc3ccccc3nc2c1N,78,87,53,92,n,n,n,n,75,73,n,n,n,n,
O=C(Cc1ccccc1)c1nc2ccccc2s1,48,69,54,n,n,n,n,64,87,62,n,x,x,67,
CC(=O)OCCCNc1cc(SCc2ccco2)c2nonc2c1[N+](=O)[O-],50,63,60,74,n,n,n,n,n,n,n,n,n,n,
COc1ccc(-c2oc3ncn4nc(COc5ccccc5)nc4c3c2-c2ccc(OC)cc2)cc1,n,n,n,n,n,n,x,x,x,x,x,x,x,x,
O=C(C1CCCCC1)N1C[C@@H](O)[C@H](n2cc(-c3ccc(F)cc3)nn2)C[C@@H]1c1ccccc1,n,x,x,x,x,x,x,x,x,x,x,x,x,x,
CCOC(=O)c1nn(-c2ccc(C)c(C)c2)c(=O)c2c(N)scc12,60,51,n,56,n,n,n,n,n,n,n,41,n,49,Fluor interf inh=n
O=C(c1ccc([N+](=O)[O-])o1)N1CCc2ccccc21,48,52,n,n,n,n,n,52,n,59,n,x,x,n,
COC(=O)C[C@@H]1C=C[C@H](NC(=O)Nc2ccc(F)cc2)[C@@H](CO)O1,n,x,x,x,x,x,x,x,x,x,x,x,x,x,
N#CC1=C2SCN(Cc3ccccc3)CN2C(=O)CC1c1cccs1 (stereo not drawn),69,74,71,78,n,n,n,n,n,n,n,n,n,n,
CNC[C@H]1Oc2cc(Br)ccc2S(=O)(=O)N([C@H](C)CO)C[C@H]1C,n,x,x,x,x,x,x,x,x,x,x,x,x,x,
C[C@H](O)[C@@H]1C(=O)N2CCc3c([nH]c4ccccc34)[C@@H]2C[C@@H]1N(C)C(=O)c1cc(Cl)cc(Cl)c1,n,x,x,x,x,x,x,x,x,x,x,x,x,x,
